Assay results from different studies.
Protocols differ between the studies behind these lines.
PIK3CA C420R: Phosphatidylinositol 4,5-bisphosphate 3-kinase catalytic subunit alpha isoform (PIK3CA, Homo sapiens, UniProt P42336, C420R)
PIK3CA: Phosphatidylinositol 4,5-bisphosphate 3-kinase catalytic subunit alpha isoform (PIK3CA, Homo sapiens, UniProt P42336)
PIK3CA E545K: Phosphatidylinositol 4,5-bisphosphate 3-kinase catalytic subunit alpha isoform (PIK3CA, Homo sapiens, UniProt P42336, E545K)

| Compound | target | read-out | action | method | tested at | measurement | value |
| --- | --- | --- | --- | --- | --- | --- | --- |
| CC(=O)Nc1c(C(C)=O)c(=O)n(C)c2nc(-c3ccc(Cl)cc3Cl)c(-c3ccc(Cl)cc3)cc12 | PIK3CA C420R | cell-free assay |  | competition with immobilised ligand | 1 µM | remaining binding | 88% |
| c1ccc(CNc2nc(N3CCOc4ccccc43)nc3c2CCCC3)cc1 | PIK3CA | target engagement in cells | inhibitor | chemoproteomics | 20 mM | inhibition | 28.5% |
| C=CC(=O)N(C)CCCCC(=O)N1CCN(c2nc(-c3cnc(N)nc3C(F)F)nc(N3CCOCC3)n2)CC1 | PIK3CA | ligand displacement |  | TR-FRET |  | kinact | 0.000127 s⁻¹ |
| CS(=O)(=O)N1CCCC(NC(=O)[C@H](CCC2CCCCC2)NC(=O)c2ccc(CNc3ncnc4c3nnn4-c3ccccc3)cc2)C1 (stereo partly drawn) | PIK3CA C420R | cell-free assay |  | competition with immobilised ligand | 0.1 µM | remaining binding | 89% |
| Nc1ncnc2occ(-c3ccc(NC(=O)Nc4cc(C(F)(F)F)ccc4F)cc3)c12 | Phosphatidylinositol 4,5-bisphosphate 3-kinase catalytic subunit alpha isoform (PIK3CA, Homo sapiens, UniProt P42336, Q546K) | cell-free assay | inhibitor |  | 20 µM | remaining signal | 72% |
| CCS(=O)(=O)c1cc2cc(C[C@@](O)(CC(C)(C)c3ccc(F)cc3C(N)=O)C(F)(F)F)[nH]c2cn1 | Phosphatidylinositol 4,5-bisphosphate 3-kinase catalytic subunit alpha isoform (PIK3CA, Homo sapiens, UniProt P42336, E545A) | cell-free assay |  | competition with immobilised ligand | 1 µM | remaining binding | 99% |
| CCCCNc1ncc2c(-c3ccc(F)cc3)nn(C[C@H]3CC[C@H](N)CC3)c2n1 | PIK3CA | target engagement in cells | inhibitor | chemoproteomics | 20 mM | inhibition | 70.8% |
| Cc1ccc(C(=O)NCc2ccsc2)cc1C#Cc1cn(C(C)C)c2ncnc(N)c12 | Phosphatidylinositol 4,5-bisphosphate 3-kinase catalytic subunit alpha isoform, with p85 (PIK3CA, Homo sapiens, UniProt P42336, E542K) | enzyme activity | inhibitor |  | 1 µM | activity vs control | 100% |
| C=CC(=O)N1CCC(C(=O)N(C)CCCC(=O)N2CCN(c3nc(-c4cnc(N)nc4C(F)F)nc(N4CCOCC4)n3)CC2)CC1 | PIK3CA | cell-free assay |  | TR-FRET |  | kinact | 0.000406 s⁻¹ |
| O=S(=O)(Nc1cc(Sc2ncn[nH]2)c(O)c2ccccc12)c1ccc(-c2ccccc2)cc1 | PIK3CA | enzyme activity | inhibitor |  | 1 µM | remaining activity | ≥ 75% |
| O=C(NCc1ncc(C(F)(F)F)cc1Cl)c1ccc2c(c1)C1(CCS(=O)(=O)CC1)[C@H](C1CC1)N2S(=O)(=O)c1ccc(F)cc1 | Phosphatidylinositol 4,5-bisphosphate 3-kinase catalytic subunit alpha isoform (PIK3CA, Homo sapiens, UniProt P42336, I800L) | cell-free assay |  | competition with immobilised ligand | 1 µM | remaining binding | 78% |
| CC(C)=CC(=O)CCCC(=O)N1CCN(c2nc(-c3cnc(N)nc3C(F)F)nc(N3CCOCC3)n2)CC1 | PIK3CA | ligand displacement |  | TR-FRET |  | kinact/KI | 3210 M⁻¹ s⁻¹ |
| CC(=O)Oc1ccc(-c2coc3c4c(c(CC=C(C)C)c(OC(C)=O)c3c2=O)OC(C)(C)C=C4)cc1OC(C)=O | PIK3CA E545K | enzyme activity | inhibitor | ADP detection | 10 µM | remaining activity | 37.6% |
| O=C(CSc1nc2nccnc2c(=O)n1CCc1ccccc1)Nc1ccccc1 | PIK3CA | enzyme activity | inhibitor |  | 10 µM | inhibition | < 20% |
| Nc1c(C(=O)NCc2ccc(C(=O)NCCCC3CCCCC3)cc2)cnn1-c1ccccc1 | Phosphatidylinositol 4,5-bisphosphate 3-kinase catalytic subunit alpha isoform (PIK3CA, Homo sapiens, UniProt P42336, H1047L) | cell-free assay |  | competition with immobilised ligand | 0.1 µM | remaining binding | 100% |
| C=CC(=O)NCCCCC(=O)N1CCN(c2nc(-c3cnc(N)nc3C(F)F)nc(N3CCOCC3)n2)CC1 | PIK3CA | cell-free assay |  | TR-FRET |  | kinact/KI | 16400 M⁻¹ s⁻¹ |
| O=C(O)[C@H]1[C@H](Cn2nnc3ccccc3c2=O)CC[C@@H]1C(=O)c1ccc(OCCC2CCOCC2)cc1 | PIK3CA E545K | cell-free assay |  | competition with immobilised ligand | 1 µM | remaining binding | 72% |
| Cc1ccc(C(=O)Nc2ccc(CN3CCN(C)CC3)c(C(F)(F)F)c2)cc1C#Cc1cnc2cccnn12 | PIK3CA E545K | enzyme activity | inhibitor |  | 23.5 nM | remaining activity | 88% |
